Experimental data: ChEMBL document CHEMBL1131301, “Tyrosine kinase inhibitors. 14. Structure-activity relationships for methylamino-substituted derivatives of 4-[(3-bromophenyl)amino]-6-(methylamino)-pyrido[3,4-d]pyrimidine (PD 158780), a potent and specific inhibitor of the tyrosine kinase activity of receptors for the EGF family of growth factors” (J Med Chem, 1998)
≈ marks a conversion by molar mass, not a printed value.

Assays:
[1] = target: Proto-oncogene tyrosine-protein kinase Src (Homo sapiens, UniProt P12931); assay: Inhibition of c-Src tyrosine kinase
Insulin receptor = Insulin receptor (Homo sapiens, UniProt P06213); assay: Inhibition of insulin receptor(IR)
[2] = target: T1, Epidermal growth factor receptor (Homo sapiens, UniProt P00533); assay: Inhibition of EGF-dependent autophosphorylation of EGF-R in A431 cells
Mus musculus [3] = assay: Net reduction in EGFR tumor burden between the first and last treatments in mice at 200 mg/kg peroral dose, days 1-15 administration; format: functional; conditions: route oral
Procedure, shortened: (§1)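 NCr nu/nu nude mice (18-22 g) were randomized and implanted sc with A431 epidermoid, human-EGFR-transfected NIH 3T3 fibroblast, or MCF-7 breast tumor fragments in the right axilla on day 0. Dosing was ip or oral, by average cage weight, with 6 mice per dose group. Log net cell kill is the net reduction in tumor burden between the first and last treatments.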

[4] = target: T1, Epidermal growth factor receptor; assay: (§2) Inhibition of tyrosine/glutamic acid copolymer phosphorylation by epidermal growth factor receptor prepared of human A431
[5] = Aqueous solubility ([…] degree C); format: physicochemical
Mus musculus [6] = assay: Ratio of treated and control EGFR median tumor mass*100% in mice at 200 mg/kg peroral dose, days 1-15 administration; format: functional; conditions: route oral
Procedure, shortened: (§3)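 Nude mice (NCr nu/nu, 18-22 g) were randomized and implanted sc with tumor fragments in the right axilla on day 0. Tumor lines were A431 epidermoid, NIH 3T3 fibroblasts transfected with human EGFR, and MCF-7 breast. Dosing was ip or oral, by average cage weight, with 6 mice/dose group. Vehicle was 6% dimethylacetamide/94% 50 mM sodium lactate pH 4.0 (suspension), or isethionate salt in water.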

Mus musculus [7] = assay: Net reduction in EGFR tumor burden between the first and last treatments in mice at 25 mg/kg ip dose, days 1-15 administration; format: functional; conditions: route intraperitoneal; procedure, shortened: as §1
[8] = target: T1, Epidermal growth factor receptor; assay: Inhibition of autophosphorylation of epidermal growth factor receptor in A431 cells in culture
[9] = target: T1, Epidermal growth factor receptor; assay: as §2; remark: listed apart in the source
Mus musculus [10] = assay: Weight change of EGFR tumor bearing mice at 25 mg/kg ip dose, days 1-15 administration; conditions: route intraperitoneal
A-431 [11] = assay: Difference in days for treated (T) and control (C) A431 tumor fragments to reach 750 mg in mice at 25 mg/kg intraperitoneal dose, administration days 7-21
[12] = target: Fibroblast growth factor receptor (Homo sapiens, UniProt P22607+P11362+P22455+P21802); assay: Inhibition of fibroblast growth factor receptor(FGFR); format: protein assay
A-431 [13] = assay: Ratio of treated and control A431 median tumor mass*100% in mice at 25 mg/kg peroral dose, days 7-21 administration; format: functional; conditions: route intraperitoneal, in the assay text read “intraperitoneal” for “peroral”; procedure, shortened: as §3
Mus musculus [14] = assay: Weight change of EGFR tumor bearing mice at 200 mg/kg peroral dose, days 1-15 administration; format: functional, organism-based; parameters: dose 200 mg/kg
A-431 [15] = assay: Weight change in A431 tumor bearing mice at 25 mg/kg ip dose, days 7-21 administration; format: functional; conditions: route intraperitoneal
[16] = Inhibition of Platelet-derived growth factor receptor (PDGFR)
[17] = target: Receptor tyrosine-protein kinase erbB-2 (Homo sapiens, UniProt P04626); assay: Inhibition of heregulin-dependent autophosphorylation of ErbB2 receptor in MDA-MB-453 cells; format: functional, cell-based
A-431 [18] = assay: Net reduction in A431 tumor burden between the first and last treatments in mice at 25 mg/kg ip dose, days 7-21 administration; format: functional; conditions: route intraperitoneal; procedure, shortened: as §1
Mus musculus [19] = assay: Difference in days for treated (T) and control (C) EGFR tumor fragments to reach 750 mg in mice at 25 mg/kg ip dose, administration days 1-15; format: functional; conditions: route intraperitoneal
Mus musculus [20] = assay: Difference in days for treated (T) and control (C) EGFR tumor fragments to reach 750 mg in mice at 200 mg/kg peroral dose, administration days 1-15; format: functional; conditions: route oral
Mus musculus [21] = assay: Ratio of treated and control EGFR median tumor mass*100% in mice at 25 mg/kg ip dose, days 1-15 administration; format: functional; conditions: route intraperitoneal; procedure, shortened: as §3
A-431 [22] = assay: Ratio of treated and control A431 median tumor mass*100% in mice at 12 mg/kg peroral dose, days 7-21 administration; format: functional; conditions: route intraperitoneal, in the assay text read “intraperitoneal” for “peroral”; procedure, shortened: as §3
A-431 [23] = assay: Difference in days for treated (T) and control (C) A431 tumor fragments to reach 750 mg in mice at 12 mg/kg peroral dose, administration days 7-21; format: functional; conditions: route intraperitoneal, in the assay text read “intraperitoneal” for “peroral”; procedure, shortened: as §3
SK-OV-3 [24] = assay: Ratio of treated and control SKOV-3 median tumor mass*100% in mice at 25 mg/kg ip dose, days 10-14,17-21,24-28 administration; format: functional; conditions: route intraperitoneal
A-431 [25] = assay: Weight change in A431 tumor bearing mice at 12 mg/kg ip dose, days 7-21 administration; format: functional; conditions: route intraperitoneal
A-431 [26] = assay: Difference in days for treated (T) and control (C) A431 tumor fragments to reach 750 mg in mice at 25 mg/kg peroral dose, administration days 7-21; format: functional; conditions: route oral
SK-OV-3 [27] = assay: Weight change in SKOV-3 tumor bearing mice at 25 mg/kg ip dose, days 10-14,17-21,24-28 administration; format: functional; conditions: route intraperitoneal
A-431 [28] = assay: Net reduction in A431 tumor burden between the first and last treatments in mice at 12 mg/kg ip dose, days 7-21 administration; format: functional; conditions: route intraperitoneal; procedure, shortened: as §1
A-431 [29] = assay: WWeight change in A431 tumor bearing mice at 25 mg/kg ip dose, days 13-26 administration; format: functional; conditions: route intraperitoneal
[30] = target: T1, Epidermal growth factor receptor; assay: Inhibit of phosphorylation of a tyrosine/glutamic acid copolymer by epidermal growth factor receptor prepared from human A431 carcinoma cell vesicles by immunoaffinity chromatography.
SK-OV-3 [31] = assay: Difference in days for treated (T) and control (C) SKOV-3 tumor fragments to reach 750 mg in mice at 25 mg/kg ip dose, administration days 10-14,17-21,24-28; format: functional; conditions: route intraperitoneal
Mus musculus [32] = assay: Ratio of treated and control EGFR median tumor mass*100% in mice at 400 mg/kg peroral dose, days 1-15 administration; format: functional; conditions: route oral; procedure, shortened: as §3
MCF7 [33] = assay: Ratio of treated and control MCF-7 median tumor mass*100% in mice at 25 mg/kg ip dose, days 1-15 administration; format: functional; conditions: route intraperitoneal; procedure, shortened: as §3
Mus musculus [34] = assay: Weight change of EGFR tumor bearing mice at 25 mg/kg ip dose, days 1-15 administration; format: functional; conditions: route intraperitoneal
Mus musculus [35] = assay: Weight change of EGFR tumor bearing mice at 400 mg/kg peroral dose, days 1-15 administration; format: functional; conditions: route oral
MCF7 [36] = assay: Weight change in MCF-7 tumor bearing mice at 25 mg/kg ip dose, days 1-15 administration; format: functional
Mus musculus [37] = assay: Net reduction in EGFR tumor burden between the first and last treatments in mice at 400 mg/kg peroral dose, days 1-15 administration; format: functional; conditions: route oral; procedure, shortened: as §1
MCF7 [38] = assay: Difference in days for treated (T) and control (C) MCF-7 tumor fragments to reach 750 mg in mice at 25 mg/kg ip dose, administration days 1-15; format: functional; conditions: route intraperitoneal
MCF7 [39] = assay: Net reduction in MCF-7 tumor burden between the first and last treatments in mice at 25 mg/kg ip dose, days 1-15 administration; format: functional; conditions: route intraperitoneal; procedure, shortened: as §1
A-431 [40] = assay: Ratio of treated and control A431 median tumor mass*100% in mice at 25 mg/kg peroral dose, days 13-26 administration; format: functional, Mus musculus; conditions: route intraperitoneal, in the assay text read “intraperitoneal” for “peroral”; procedure, shortened: as §3
Mus musculus [41] = assay: Difference in days for treated (T) and control (C) EGFR tumor fragments to reach 750 mg in mice at 400 mg/kg peroral dose, administration days 1-15; format: functional; conditions: route oral
A-431 [42] = assay: Net reduction in A431 tumor burden between the first and last treatments in mice at 25 mg/kg ip dose, administration days 13-26; format: functional; conditions: route intraperitoneal; procedure, shortened: as §1

T1 sequence (P00533 whole entry): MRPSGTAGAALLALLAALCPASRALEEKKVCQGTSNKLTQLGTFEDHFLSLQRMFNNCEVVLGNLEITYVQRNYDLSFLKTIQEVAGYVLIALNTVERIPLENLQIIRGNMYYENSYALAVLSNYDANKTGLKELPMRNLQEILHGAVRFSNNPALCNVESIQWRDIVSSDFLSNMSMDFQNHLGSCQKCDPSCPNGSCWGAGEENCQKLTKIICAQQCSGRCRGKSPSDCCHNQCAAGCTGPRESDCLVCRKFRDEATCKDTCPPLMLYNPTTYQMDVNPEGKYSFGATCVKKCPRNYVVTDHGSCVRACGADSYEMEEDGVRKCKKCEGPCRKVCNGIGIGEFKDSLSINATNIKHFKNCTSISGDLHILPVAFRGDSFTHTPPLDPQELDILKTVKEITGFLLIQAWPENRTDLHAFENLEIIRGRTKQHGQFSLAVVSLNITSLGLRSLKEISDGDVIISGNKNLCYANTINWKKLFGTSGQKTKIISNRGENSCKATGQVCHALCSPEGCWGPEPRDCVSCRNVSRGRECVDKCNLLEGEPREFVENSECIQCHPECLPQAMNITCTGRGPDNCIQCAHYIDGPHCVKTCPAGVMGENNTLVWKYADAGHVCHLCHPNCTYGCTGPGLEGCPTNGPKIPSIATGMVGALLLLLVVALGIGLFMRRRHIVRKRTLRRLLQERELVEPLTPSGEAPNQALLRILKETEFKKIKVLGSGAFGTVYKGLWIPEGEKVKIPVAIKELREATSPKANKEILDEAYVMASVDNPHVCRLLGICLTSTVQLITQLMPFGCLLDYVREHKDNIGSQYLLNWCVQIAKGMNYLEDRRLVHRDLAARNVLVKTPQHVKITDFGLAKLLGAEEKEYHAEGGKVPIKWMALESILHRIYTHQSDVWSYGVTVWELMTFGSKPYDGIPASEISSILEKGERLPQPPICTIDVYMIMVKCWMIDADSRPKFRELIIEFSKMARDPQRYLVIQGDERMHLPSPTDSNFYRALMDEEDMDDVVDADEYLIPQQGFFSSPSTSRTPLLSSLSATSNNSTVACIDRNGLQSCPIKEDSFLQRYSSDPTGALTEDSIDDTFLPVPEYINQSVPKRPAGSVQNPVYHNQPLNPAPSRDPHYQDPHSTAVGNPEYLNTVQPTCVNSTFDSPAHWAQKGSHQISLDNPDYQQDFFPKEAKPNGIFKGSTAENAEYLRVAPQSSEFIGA
Chain of Insulin receptor (P06213 28-758 limits assumed): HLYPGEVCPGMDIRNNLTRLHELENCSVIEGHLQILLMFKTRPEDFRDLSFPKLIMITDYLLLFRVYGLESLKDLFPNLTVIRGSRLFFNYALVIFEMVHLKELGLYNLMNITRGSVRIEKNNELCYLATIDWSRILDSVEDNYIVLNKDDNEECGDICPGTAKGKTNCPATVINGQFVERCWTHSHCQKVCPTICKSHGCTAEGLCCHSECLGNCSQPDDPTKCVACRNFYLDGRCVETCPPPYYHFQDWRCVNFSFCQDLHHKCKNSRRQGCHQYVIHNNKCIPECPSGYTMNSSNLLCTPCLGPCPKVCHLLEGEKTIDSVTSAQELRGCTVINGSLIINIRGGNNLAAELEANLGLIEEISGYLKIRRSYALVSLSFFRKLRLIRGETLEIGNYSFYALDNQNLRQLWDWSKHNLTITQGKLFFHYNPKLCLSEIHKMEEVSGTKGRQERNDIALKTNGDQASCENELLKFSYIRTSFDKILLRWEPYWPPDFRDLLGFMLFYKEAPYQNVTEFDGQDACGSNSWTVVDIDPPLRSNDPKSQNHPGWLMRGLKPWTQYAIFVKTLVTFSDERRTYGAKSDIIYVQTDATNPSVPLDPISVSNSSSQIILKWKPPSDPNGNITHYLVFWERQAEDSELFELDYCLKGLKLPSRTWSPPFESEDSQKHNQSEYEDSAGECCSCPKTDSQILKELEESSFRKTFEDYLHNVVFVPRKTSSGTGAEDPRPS
Chain of Insulin receptor (P06213 763-1382 limits assumed): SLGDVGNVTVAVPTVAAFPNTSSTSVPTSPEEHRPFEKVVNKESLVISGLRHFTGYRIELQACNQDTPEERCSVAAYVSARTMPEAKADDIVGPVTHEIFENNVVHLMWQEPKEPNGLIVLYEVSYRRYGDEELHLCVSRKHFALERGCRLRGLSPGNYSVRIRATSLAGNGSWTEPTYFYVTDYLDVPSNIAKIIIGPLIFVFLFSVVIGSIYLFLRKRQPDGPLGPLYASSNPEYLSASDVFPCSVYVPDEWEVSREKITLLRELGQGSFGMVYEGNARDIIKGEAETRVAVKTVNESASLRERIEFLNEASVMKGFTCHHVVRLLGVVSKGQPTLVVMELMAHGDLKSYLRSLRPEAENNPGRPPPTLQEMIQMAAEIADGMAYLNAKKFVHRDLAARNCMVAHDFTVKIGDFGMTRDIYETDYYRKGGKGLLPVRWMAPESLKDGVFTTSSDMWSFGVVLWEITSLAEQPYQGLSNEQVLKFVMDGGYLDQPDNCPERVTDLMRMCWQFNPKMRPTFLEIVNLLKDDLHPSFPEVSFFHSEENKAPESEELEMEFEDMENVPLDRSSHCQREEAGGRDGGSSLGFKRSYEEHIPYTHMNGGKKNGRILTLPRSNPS
Chain of Proto-oncogene tyrosine-protein kinase Src (P12931 2-536 limits assumed): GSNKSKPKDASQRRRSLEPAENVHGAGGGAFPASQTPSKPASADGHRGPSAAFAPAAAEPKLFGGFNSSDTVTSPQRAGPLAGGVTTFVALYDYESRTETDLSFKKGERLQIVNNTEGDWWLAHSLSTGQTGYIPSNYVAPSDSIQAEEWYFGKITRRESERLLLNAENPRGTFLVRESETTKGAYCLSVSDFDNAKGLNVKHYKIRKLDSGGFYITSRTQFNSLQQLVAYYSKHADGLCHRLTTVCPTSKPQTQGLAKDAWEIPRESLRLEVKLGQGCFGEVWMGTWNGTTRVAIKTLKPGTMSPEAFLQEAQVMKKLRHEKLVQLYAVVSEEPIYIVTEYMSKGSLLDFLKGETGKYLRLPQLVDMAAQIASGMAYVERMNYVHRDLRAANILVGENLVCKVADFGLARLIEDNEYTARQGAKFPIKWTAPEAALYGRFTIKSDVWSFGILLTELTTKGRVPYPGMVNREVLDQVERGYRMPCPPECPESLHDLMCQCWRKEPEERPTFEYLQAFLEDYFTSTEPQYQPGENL
Chain of Receptor tyrosine-protein kinase erbB-2 (P04626 whole entry): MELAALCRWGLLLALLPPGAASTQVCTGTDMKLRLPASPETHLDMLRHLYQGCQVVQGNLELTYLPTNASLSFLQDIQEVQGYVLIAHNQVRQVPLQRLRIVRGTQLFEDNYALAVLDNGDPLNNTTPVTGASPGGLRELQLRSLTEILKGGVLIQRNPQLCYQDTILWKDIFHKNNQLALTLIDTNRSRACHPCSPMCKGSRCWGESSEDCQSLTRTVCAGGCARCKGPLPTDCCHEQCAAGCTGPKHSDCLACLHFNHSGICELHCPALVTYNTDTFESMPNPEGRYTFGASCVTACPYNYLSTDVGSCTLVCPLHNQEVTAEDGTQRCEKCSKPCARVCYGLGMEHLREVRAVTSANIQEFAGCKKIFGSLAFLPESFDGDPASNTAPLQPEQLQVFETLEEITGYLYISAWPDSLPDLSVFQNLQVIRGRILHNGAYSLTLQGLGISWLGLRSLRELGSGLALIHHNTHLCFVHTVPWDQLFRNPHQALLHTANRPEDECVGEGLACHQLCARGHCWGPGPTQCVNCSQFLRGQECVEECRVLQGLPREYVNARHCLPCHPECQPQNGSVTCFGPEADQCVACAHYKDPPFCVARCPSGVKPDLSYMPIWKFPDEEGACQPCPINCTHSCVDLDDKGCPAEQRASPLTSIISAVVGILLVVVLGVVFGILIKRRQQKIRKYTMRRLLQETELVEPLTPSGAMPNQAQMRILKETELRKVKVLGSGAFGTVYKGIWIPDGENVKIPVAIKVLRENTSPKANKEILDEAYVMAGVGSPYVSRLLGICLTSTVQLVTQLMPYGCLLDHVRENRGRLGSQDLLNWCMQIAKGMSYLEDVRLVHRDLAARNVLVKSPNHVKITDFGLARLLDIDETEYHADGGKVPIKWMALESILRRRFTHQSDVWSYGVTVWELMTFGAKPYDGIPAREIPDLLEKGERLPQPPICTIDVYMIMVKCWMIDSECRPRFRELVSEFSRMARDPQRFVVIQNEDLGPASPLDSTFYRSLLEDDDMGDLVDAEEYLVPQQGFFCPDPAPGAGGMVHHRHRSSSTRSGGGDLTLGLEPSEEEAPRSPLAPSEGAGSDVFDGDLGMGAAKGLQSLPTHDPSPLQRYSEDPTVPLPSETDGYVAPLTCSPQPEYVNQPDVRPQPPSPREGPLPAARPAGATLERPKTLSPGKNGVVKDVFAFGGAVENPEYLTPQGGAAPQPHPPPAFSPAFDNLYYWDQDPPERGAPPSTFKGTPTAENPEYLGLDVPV

In the case of `CN(C)CCNc1cc2c(Nc3cccc(Br)c3)ncnc2cn1`, the IC50 [1] is reported as > 50000 nM, the IC50 (Insulin receptor) is reported as > 50000 nM and the IC50 [2] is reported as 43 nM. For the same molecule, the Net cell kill (Mus musculus [3]) was -1.3 log10, the IC50 [4] was 1.1 nM and the S ([5]; buffer) was > 48 mM. The T/C (Mus musculus [6]) was 47%, the Net cell kill (Mus musculus [7]) was -1 log10 and the IC50 [8] was 43 nM. For the same molecule, the IC50 [9] was 1.1 nM, the Weight change (Mus musculus [10]) was -1.1 g and the T-C (A-431 [11]) was 4.7 days. The IC50 [12] was > 50000 nM, the T/C (A-431 [13]) was 66% and the Weight change (Mus musculus [14]) was “Weight gain”. The Weight change (A-431 [15]) was -1.4 g, the IC50 [16] was > 50000 nM and the IC50 [17] was 379 nM. The Net cell kill (A-431 [18]) was -0.5 log10, the T-C (Mus musculus [19]) was 3.3 days and the T-C (Mus musculus [20]) was 1.1 days. The T/C (Mus musculus [21]) was 43%.

For `Brc1cccc(Nc2ncnc3cnc(NCCN4CCOCC4)cc23)c1`, the T/C (A-431 [22]) was 93%, the IC50 [1] was > 50000 nM and the T-C (A-431 [23]) was 1.9 days. For the same molecule, the IC50 (Insulin receptor) was > 50000 nM, the IC50 [2] was 7.9 nM and the T/C (SK-OV-3 [24]) was 100%. For the same molecule, the Weight change (A-431 [25]) was -0.2 g, the T-C (A-431 [26]) was 2.1 days and the Weight change (SK-OV-3 [27]) was -2.1 g. It also gave a solubility ([5]; water, read-out: S) of 10 mM (≈ 4290 µg/mL), a Net cell kill (Mus musculus [7]) of -1.2 log10 and a Net cell kill (A-431 [28]) of -0.7 log10. For the same molecule, the Weight change (A-431 [29]) was -1.1 g, the IC50 [30] was 0.65 nM and the T-C (SK-OV-3 [31]) was 0 days. For the same molecule, the IC50 [8] was 7.9 nM, the T/C (Mus musculus [32]) was 15% and the T/C (MCF7 [33]) was 34%. For the same molecule, the Weight change (Mus musculus [34]) was -1.3 g, the IC50 [9] was 0.7 nM and the IC50 [12] was > 50000 nM. The Weight change (Mus musculus [35]) was -2 g, the Weight change (MCF7 [36]) was “Weight gain” and the IC50 [16] was > 50000 nM. It also gave an IC50 [17] of 219 nM, a Net cell kill (Mus musculus [37]) of -1.1 log10 and a T-C (MCF7 [38]) of 11.7 days. The T-C (Mus musculus [19]) was 1.2 days, the Net cell kill (MCF7 [39]) was -0.1 log10 and the T/C (A-431 [40]) was 98%. It also gave a T-C (Mus musculus [41]) of 2.8 days, a T/C (Mus musculus [21]) of 77% and a Net cell kill (A-431 [42]) of -0.3 log10.
